From ChEMBL document CHEMBL1124804, “Substituted vitamin K epoxide analogues. New competitive inhibitors and substrates of vitamin K1 epoxide reductase” (J Med Chem, 1990) come the findings set out here.

The target in the assay is T1, Vitamin K epoxide reductase complex subunit 1 (Bos taurus, UniProt Q6B4J2).
T1 sequence (Q6B4J2 whole entry): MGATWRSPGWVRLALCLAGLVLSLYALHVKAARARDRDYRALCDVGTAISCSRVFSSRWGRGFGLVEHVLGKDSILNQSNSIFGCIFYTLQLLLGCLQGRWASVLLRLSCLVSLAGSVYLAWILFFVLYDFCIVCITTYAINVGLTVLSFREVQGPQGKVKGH
The assay can be described thus: Apparent kinetic constant for Vitamin K epoxide reductase. An outline of the steps: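 Beef liver microsomes (0.8 mg) as vitamin K1 epoxide reductase source, 0.02% Emulgen 911. Vitamin K1 epoxide varied (10, 12.5, 16.5, 25, 40 μM) with 5 mM DTT, analogue at 0, 20, 40, 60 μM. Double-reciprocal plots built; Ki taken from replots of Km,app against analogue concentration. Also run at 40 μM epoxide with DTT varied 0.33–2.0 mM.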

As to `C/C(=C\C(O)C12OC1(C)C(=O)c1ccccc1C2=O)CCCC(C)CCCC(C)CCCC(C)C` (stereo not drawn), the Ki turned out to be 43 µM.

On to `CC(C)CCCC(C)CCCC(C)CCCC(C)CC(F)C12OC1(C)C(=O)c1ccccc1C2=O` (stereo not drawn), for which the Ki came to 100 µM. In the case of `C/C(=C\CC12OC1(CO)C(=O)c1ccccc1C2=O)CCCC(C)CCCC(C)CCCC(C)C` (stereo not drawn), the Ki was 8 µM. `C/C(=C\CC12OC1(C=O)C(=O)c1ccccc1C2=O)CCCC(C)CCCC(C)CCCC(C)C` (stereo not drawn): the Ki was 26 µM.

As for `CC(C)CCCC(C)CCCC(C)CCCC(C)CC(O)C12OC1(C)C(=O)c1ccccc1C2=O` (stereo not drawn), the Ki is 63 µM. With `C/C(=C\CC12OC1(CF)C(=O)c1ccccc1C2=O)CCCC(C)CCCC(C)CCCC(C)C` (stereo not drawn), the Ki was 17 µM. On to `C/C(=C\CC12OC1(C(F)F)C(=O)c1ccccc1C2=O)CCCC(C)CCCC(C)CCCC(C)C` (stereo not drawn), for which the Ki was 63 µM.

Take `C/C(=C\CC12OC1(CCl)C(=O)c1ccccc1C2=O)CCCC(C)CCCC(C)CCCC(C)C` (stereo not drawn): the Ki is 74 µM.
